Target: Xanthine dehydrogenase/oxidase (Homo sapiens, UniProt P47989)
Experiment: Inhibition of xanthine oxidase assessed as decrease in uric acid production by spectrophotometry
Outline: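 Flavonoid at various concentrations with 50 µM xanthine, 0.2 mM hydroxylamine and 0.1 mM EDTA. Stopped with HCl, then uric acid read as absorbance at 290 nm against an enzyme-free blank. IC50 by linear regression.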

Xanthine dehydrogenase/oxidase, sequence (P47989 whole entry): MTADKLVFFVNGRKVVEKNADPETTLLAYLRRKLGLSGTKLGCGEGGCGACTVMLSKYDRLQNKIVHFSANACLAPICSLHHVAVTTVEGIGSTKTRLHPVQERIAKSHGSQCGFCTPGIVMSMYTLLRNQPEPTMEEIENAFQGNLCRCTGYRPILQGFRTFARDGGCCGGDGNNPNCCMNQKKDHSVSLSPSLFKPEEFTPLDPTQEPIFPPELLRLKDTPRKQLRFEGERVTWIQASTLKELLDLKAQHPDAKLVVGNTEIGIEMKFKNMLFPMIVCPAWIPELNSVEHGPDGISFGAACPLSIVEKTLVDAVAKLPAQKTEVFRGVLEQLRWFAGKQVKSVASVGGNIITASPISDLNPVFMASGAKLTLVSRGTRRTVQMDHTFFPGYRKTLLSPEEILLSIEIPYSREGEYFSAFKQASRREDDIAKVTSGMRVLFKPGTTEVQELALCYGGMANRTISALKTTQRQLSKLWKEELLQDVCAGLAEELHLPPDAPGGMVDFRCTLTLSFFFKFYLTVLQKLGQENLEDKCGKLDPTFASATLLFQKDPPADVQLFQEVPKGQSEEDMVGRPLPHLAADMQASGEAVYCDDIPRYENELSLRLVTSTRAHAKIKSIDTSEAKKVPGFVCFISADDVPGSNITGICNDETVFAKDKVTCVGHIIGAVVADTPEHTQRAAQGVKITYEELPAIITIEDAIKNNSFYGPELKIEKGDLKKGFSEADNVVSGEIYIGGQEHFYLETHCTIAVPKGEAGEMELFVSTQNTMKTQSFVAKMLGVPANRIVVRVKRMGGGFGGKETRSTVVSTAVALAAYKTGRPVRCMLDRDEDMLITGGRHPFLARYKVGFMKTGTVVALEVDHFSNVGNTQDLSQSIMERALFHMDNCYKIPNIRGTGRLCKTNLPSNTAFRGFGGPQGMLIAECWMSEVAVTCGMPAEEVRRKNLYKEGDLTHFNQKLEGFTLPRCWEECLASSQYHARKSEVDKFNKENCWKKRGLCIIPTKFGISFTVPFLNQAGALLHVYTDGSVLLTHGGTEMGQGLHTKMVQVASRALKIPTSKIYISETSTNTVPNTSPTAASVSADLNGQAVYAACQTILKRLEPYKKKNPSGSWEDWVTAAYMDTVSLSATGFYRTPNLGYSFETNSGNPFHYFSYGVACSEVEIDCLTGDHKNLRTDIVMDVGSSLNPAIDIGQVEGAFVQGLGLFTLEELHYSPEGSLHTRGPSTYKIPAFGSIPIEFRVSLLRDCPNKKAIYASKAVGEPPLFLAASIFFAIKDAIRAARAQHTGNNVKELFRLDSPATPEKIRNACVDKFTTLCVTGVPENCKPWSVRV

IC50 [µM] | Structure (SMILES)
> 100 | O=C(C=Cc1ccc(O)cc1)OC[C@H]1O[C@@H](Oc2c(-c3ccc(O)cc3)oc3cc(O)cc(=O)c-3c2O)[C@H](O)[C@@H](O)[C@@H]1O [kaempferol-3-beta-D-(6-O-trans-p-coumaroyl)glucopyranoside]
> 100 | C[C@@H]1O[C@@H](Oc2c(-c3ccc(O)c(O)c3)oc3cc(O)cc(=O)c-3c2O)[C@H](O)[C@H](O)[C@H]1O

Source: BindingDB's records for doi:10.1021/np970237h (University of Antwerp, 1998)
